Measles CPE: protection of cells from measles virus; AID 841; Measles virus-infected cells, CPE protection, absorbance; protection (pct of control), % at 4 µM; actives 1.5% (n = 140,000); in the data active means protection mostly above about 24%, no sharp cut-off; inactive means mostly below about 26%
Phagocyt inh: macrophage phagocytosis inhibition; J774A.1 macrophage IgG-bead phagocytosis, imaging; inhibition, % at 5 µM; actives 0.07% (n = 110,000); AID 1029;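 active means inhibition above the mean of the plate negative controls plus 5 SD, cut at about 13% in these data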;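 further: phagocytic index as fraction of beads internalized from green versus red external bead signal; plate controls were DMSO negative control for no effect and cytochalasin-D positive control for full effect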
BB579 growth dn: chemicals that inhibit yeast BB579 growth in restrictive medium (lifespan-shortening candidates). S. cerevisiae BB579 growth, OD615, 48 h. inhibition, % at 10 µM. actives 0.51% (n = 140,000);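 active means inhibition above a set limit, 3 SD over the mean compound inhibition, cut at about 44% in these data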
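test system = yeast BB579 (DeaD) | buffer or medium = restrictive CSMM-D medium | doses = single compound dose of 10 µM, 0.25% DMSO final | times = 4 h preincubation and 48 h exposure at 30 °C | technique = culture absorbance at 615 nm | benchmarks = amphotericin B 10 µg/mL, positive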
Yeast lifespan up: extends the lifespan of yeast | inhibition of the nicotinamide effect, % at 10 µM | actives 0.68% (n = 130,000) | S. cerevisiae growth with nicotinamide, OD615; deaD strain in restrictive glucose medium;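 active means inhibition above a set limit, placed 3 SD over the median of all compounds, cut at about 26% in these data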;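 further: 0% = nicotinamide-treated wells and 100% = cells grown without nicotinamide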
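Assay system: engineered S. cerevisiae DeaD replicative-lifespan strain, galactose-grown log-phase cells; medium: restrictive CSMM-D dextrose medium; also added: nicotinamide, 1.5 mM, co-present with compound; schedule: 48 h compound exposure at 30 °C, humidified; detection: absorbance at 615 nm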
RAM network inh: blocks the yeast RAM network; actives 1.8% (n = 190,000); inhibition, % at 50 µM; S. cerevisiae dse1pr::URA3 reporter, 5-FOA growth OD615, 2 d; analog-sensitive cbk1-as2 kinase mutant strain; AID 868;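 active means inhibition above a set limit, 3 SD over mean compound inhibition, cut at about 8.4% in these data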;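 further: 0% = DMSO-only wells with no growth and 100% = 10 µM 1-NA-PP1 full growth; inhibition rescues growth on 5-FOA so higher OD means more RAM inhibition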
Starred values were filed as active, the others as inactive; · = not tested or not shown; [ ] = remark or other dose. A selection: hits, their analogues and other compounds. The true share with any hit is near 3.6%.

SMILES	Measles CPE	Phagocyt inh	BB579 growth dn	Yeast lifespan up	RAM network inh
O=C(CC(Nc1ccccc1)C(=O)O)c1ccccc1 (stereo not given)	4	3	-70	-7	3
CCC1(C(=O)OC)NC(c2ccco2)C2C(=O)N(c3ccccc3)C(=O)C21 (stereo not given)	78*	0	-37	-14	2
O=C(COc1ccc(S(=O)(=O)NCc2ccccc2)cc1)NCC1CCCO1 (stereo not given)	8	24*	17	-23	0
Cc1cccc(NC(=O)Cn2c([N+](=O)[O-])cnc2C)c1C	3	-1	-2	10	2
O=C(O)/C=C/C(=O)N(Cc1ccccc1)Cc1ccco1	10	-13	3	3	-1
Cc1nn2c(-c3ccncc3)nnc2c2ccccc12	9	-1	89*	-13	2
N#C/C(=C/c1cn(-c2ccccc2)nc1-c1cccc(OCc2ccc(F)cc2)c1)C(=O)NCCCn1ccnc1	12	-3	63*	-6	2
CNc1ccc2nnc(C(F)(F)C(F)(F)C(F)(F)F)n2n1	·	·	·	·	1
O=C(CSc1nnnn1C1CCCCC1)NCc1ccccc1	26	-1	-78	0	0
CCCCC(CC)CNC(=O)CN(C)S(=O)(=O)c1cccc2nsnc12 (stereo not given)	38*	-2	-39	-2	7
COc1ccccc1-c1cc(C(F)(F)F)nc(N2CCN(c3ccc(F)cc3)CC2)n1	7	·	-49	·	8
CCOC1(C(F)(F)F)NC(=O)N(Cc2ccc(OC)cc2)C1=O (stereo not given)	34*	0	-6	-1	2
O=C(Cn1cccc1)N1CCc2ccccc21	100*	-4	-7	-9	1
CC1CCCCN1C(=O)c1cc(-c2ccc(Cl)c(Cl)c2)on1 (stereo not given)	46*	-2	3	-8	3
Cn1cnnc1SCC(=O)Nc1sc2c(c1C#N)CCCCC2	32*	·	-23	0	0
O=c1cc(-c2ccccc2Cl)oc2ccc([N+](=O)[O-])c(O)c12	24	·	-42	64*	5
CC(OC(=O)c1ccc(NS(=O)(=O)c2ccc3[nH]c(=O)[nH]c3c2)cc1)C(=O)Nc1ccc(Cl)cc1 (stereo not given)	·	·	·	·	3
CC(C)(C)OC(=O)N1CCC(c2c(C(=O)O)cnn2-c2ccccc2)CC1	32*	0	-22	-5	2
Cc1ccc(-n2nnnc2SCc2nnc(-c3ccccc3Br)o2)cc1	2	-1	-91	-10	10*
COc1ccc(CC(=O)Nc2ccc(-c3ccc4nnc(C)n4n3)cc2)cc1OC	·	·	·	·	7
CC1=C(C(=O)OCc2ccccc2)C(c2ccc(C#N)cc2)NC(=O)N1CCCC(=O)O (stereo not given)	31*	·	-24	0	6
CCCCC(=O)Nc1cc(OC)c(NC(=O)C2CCCCC2)cc1OC	8	0	-33	-7	3
CN(Cc1ccccc1)C(=O)CSc1nc2ccccc2c(=O)n1Cc1ccco1	4	-1	-33	0	9.2*
COc1ccc(NC(=O)CSc2nc3c(c(=O)n2-c2ccccc2OC)SCC3)cc1	21	0	-9	-8	3
O=C(CCSCc1ccc(Cl)cc1)NCc1ccco1	·	·	·	·	1
SMILES	Measles CPE	Phagocyt inh	BB579 growth dn	Yeast lifespan up	RAM network inh
Cc1cc(-c2ccc(Cl)s2)n[nH]1	11	-1	-55	-18	0
O=C(NC1CCCC1)C(c1cccs1)N(C(=O)c1ccno1)c1ccccc1 (stereo not given)	1	-1	-68	1	7
Cc1cc(/C=C2/NC(=O)N(Cc3ccccc3F)C2=O)c(C)n1C(C)C	4	-4	-36	-1	9.1*
O=C(Nc1cc(S(=O)(=O)N2CCCCC2)ccc1O)c1ccccc1NS(=O)(=O)c1ccc(F)c(F)c1	5	-15	-51	1	4
Cc1ccccc1-n1cc(C(=O)c2cc(Cl)ccc2O)cc(C#N)c1=O	5	·	-34	-3	0
COCC(C)NCC(=O)NC(C)CCc1ccccc1 (stereo not given)	22	-5	-17	1	1
O=C(C1=C[C@H](c2ccc3c(c2)OCO3)C[C@H](OCc2ccc(CO)cc2)O1)N1CCCCCCC1	·	·	·	·	5
Cc1ccccc1-c1nnc2c3ccccc3c(C)nn12	12	·	-14	·	0
CCc1ccc(OC2=NS(=O)(=O)c3ccccc32)cc1	·	·	·	·	0
CCCCCCCCCC(=O)Nc1cccnc1	·	·	·	·	0
CC1=NN(c2nc(-c3ccc(C)cc3)cs2)C(=O)C1N=Nc1ccc2ccccc2c1 (stereo not given)	7	0	-45	-2	11*
O=C(Nc1ccc(Br)cn1)c1cccc(-c2cc3ccccc3oc2=O)c1	7	5	-37	76*	0
Cc1ccc(S(=O)(=O)C(C#N)=C2N(C)c3ccccc3N2C)cc1	·	·	·	·	0
COc1cccc(OC)c1C(=O)NNC(=O)c1cccc(COc2ccc3c(c2)CCC3)c1	·	0	-77	6	1
COc1nc(Oc2ccc(=O)[nH]n2)nc(N2CCOCC2)n1	44*	·	6	-10	2
COc1cccc(/C=N/NC(N)=S)c1OCc1ccccc1Cl	8	-7	-40	2	8.8*
CC(NCc1ccc(N(C)C)cc1)C1CC2CCC1C2 (stereo not given)	7	0	-7	47*	-1
O=C(CN1C(=O)CCC1=O)Nc1ccc(Cc2ccc(NC(=O)CN3C(=O)CCC3=O)cc2)cc1	·	·	·	·	0
CCN(CC(=O)Nc1ccc(NC(C)=O)cc1)C(=O)/C=C/c1cccs1	44*	-5	-2	2	1
CN1CC2([N+](=O)[O-])CC=C(Oc3ccccc3)C([N+](=O)[O-])(C1)C2 (stereo not given)	30*	0	0	10	1
CCC(C)n1cnc2c(c1=O)c1nc3ccccc3nc1n2Cc1ccc2c(c1)OCO2 (stereo not given)	5	0	-72	-1	10*
CCc1cccc(NC(=O)c2cc(OC)c(OC)c(OC)c2)c1	·	·	·	·	1
COc1ccc(/C=C(\C#N)C(=O)OCC(=O)NCc2ccc(Cl)cc2)cc1	12	-4	6	-2	2
Cc1ccc2occ(/C=N/NC(N)=S)c(=O)c2c1	30*	3	-37	24	6
Cc1ccc(C(=O)Oc2cccc(NC(=O)c3ccccc3)c2)cc1C	8	-7	-20	3	10*
SMILES	Measles CPE	Phagocyt inh	BB579 growth dn	Yeast lifespan up	RAM network inh
O=C1CCCS(=O)(=O)c2ccccc21	·	·	·	·	0
COc1ccc(/C=C/C(=O)NC(=S)Nc2ccc(S(=O)(=O)Nc3cc(OC)ncn3)cc2)cc1	·	·	·	·	8.7*
CN(C)CCCN(Cc1ccccc1)C(=S)Nc1ccc(OC(F)F)cc1	18	-8	-6	-2	-1
COc1nc(Cc2ccc(Cl)cc2)nc2ccccc12	·	·	·	·	0
CCOC(=O)/C(=C/c1ccc(Cl)cc1)NC(=O)c1ccco1	9	-3	-46	12	2
CNc1ncc(C(=O)c2ccc(Br)cc2)s1	·	·	·	·	1
C[C@H](CO)NC(=O)[C@@H]1C[C@H]1[C@@H](NP(=O)(c1ccccc1)c1ccccc1)c1ccccc1	10	·	-32	10	-1
Cc1cc(S(=O)(=O)NCc2ccccc2)ccc1OCC(=O)NCC1CCCO1 (stereo not given)	·	·	·	·	0
Cc1oc(C(C)(C)C)cc1C(=O)Nc1cccc(/C=C/C(=O)O)c1	5	-1	-48	-11	8.4*
CCOc1ccc(N(CC(=O)Nc2cccc(N(C)S(C)(=O)=O)c2)S(=O)(=O)c2ccccc2)cc1	4	-3	-38	-5	9.6*
O=S(=O)(Nc1nccs1)c1ccc(Cl)cc1	7	2	-12	-1	2
C=CCN1C(=O)C(Cc2ccc(SC(F)F)cc2)SC1=Nc1ccc(C(=O)O)cc1 (stereo not given)	·	·	·	·	8.7*
C/C(=N\NC(=O)C1CC1(C)c1ccccc1)c1ccco1 (stereo not given)	71*	-3	-6	-4	0

High-throughput results as filed in PubChem.
